Laboratory results published in ChEMBL document CHEMBL1157807, “NO-releasing esters show carbonic anhydrase inhibitory action against human isoforms I and II” (Bioorg Med Chem, 2010).

Key:
Carbonic anhydrase 1 [1] = molecular target: T1, Carbonic anhydrase 1 (Homo sapiens, UniProt P00915); assay: Inhibition of human carbonic anhydrase 1 esterase activity by spectrophotometry; conditions: read-out: I50
Summary of the method: (§1)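 Enzyme purified from human erythrocytes. Esterase activity is followed as 4-nitrophenylacetate conversion to 4-nitrophenylate by absorbance at 348 nm over 3 min at 25 °C, in Tris–SO4 buffer pH 7.4. A reference cuvette lacks enzyme. Each inhibitor concentration is run in triplicate, with uninhibited control activity set to 100%. IC50 is read from %activity vs [inhibitor] plots.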

Carbonic anhydrase 2 [2] = molecular target: T2, Carbonic anhydrase 2 (Homo sapiens, UniProt P00918); assay: Competitive inhibition of human carbonic anhydrase 2 esterase activity by Lineweaver-Burke plot analysis
Summary of the method: (§2)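 Erythrocyte-purified human isozyme in the 4-nitrophenylacetate esterase assay, read at 348 nm over 3 min at 25 °C in Tris–SO4 pH 7.4. Three inhibitor concentrations are each tested against five substrate concentrations (0.15–0.75 mM). Ki and inhibition mode are taken from Lineweaver–Burk plots.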

Carbonic anhydrase 1 [3] = molecular target: T1, Carbonic anhydrase 1; assay: Competitive inhibition of human carbonic anhydrase 1 esterase activity by Lineweaver-Burke plot analysis; summary of the method: as §2
Carbonic anhydrase 2 [4] = molecular target: T2, Carbonic anhydrase 2; assay: Inhibition of human carbonic anhydrase 2 esterase activity by spectrophotometry; conditions: read-out: I50; summary of the method: as §1
Carbonic anhydrase 2 [5] = molecular target: T2, Carbonic anhydrase 2; assay: Uncompetitive inhibition of human carbonic anhydrase 2 esterase activity by Lineweaver-Burke plot analysis; summary of the method: as §2
Carbonic anhydrase 1 [6] = molecular target: T1, Carbonic anhydrase 1; assay: Noncompetitive inhibition of human carbonic anhydrase 1 esterase activity by Lineweaver-Burke plot analysis; summary of the method: as §2
Carbonic anhydrase 2 [7] = molecular target: T2, Carbonic anhydrase 2; assay: Noncompetitive inhibition of human carbonic anhydrase 2 esterase activity by Lineweaver-Burke plot analysis; summary of the method: as §2
Carbonic anhydrase 1 [8] = molecular target: T1, Carbonic anhydrase 1; assay: Uncompetitive inhibition of human carbonic anhydrase 1 esterase activity by Lineweaver-Burke plot analysis; summary of the method: as §2

T1 sequence (P00915 whole entry): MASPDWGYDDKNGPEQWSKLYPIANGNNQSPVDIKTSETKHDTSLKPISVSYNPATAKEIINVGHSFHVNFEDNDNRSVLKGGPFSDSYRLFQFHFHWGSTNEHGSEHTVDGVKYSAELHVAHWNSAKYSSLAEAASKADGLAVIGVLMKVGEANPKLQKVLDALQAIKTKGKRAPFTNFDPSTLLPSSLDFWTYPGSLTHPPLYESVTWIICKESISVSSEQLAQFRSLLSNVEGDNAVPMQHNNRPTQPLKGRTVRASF

Compound	IC50 (Carbonic anhydrase 1 [1]) [µM]	Ki (Carbonic anhydrase 2 [2]) [µM]	Ki (Carbonic anhydrase 1 [3]) [µM]	IC50 (Carbonic anhydrase 2 [4]) [µM]	Ki (Carbonic anhydrase 2 [5]) [µM]	Ki (Carbonic anhydrase 1 [6]) [µM]	Ki (Carbonic anhydrase 2 [7]) [µM]	Ki (Carbonic anhydrase 1 [8]) [µM]
O=[N+]([O-])O[C@@H]1CC2c3ccccc3C1[C@@H]2O (stereo partly drawn)	10200	196	18700	98.1	–	–	–	–
O=[N+]([O-])O[C@H]1CC2CCC1[C@@H]2O (stereo partly drawn)	9100	133	17200	73.1	–	–	–	–
O=[N+]([O-])O[C@@H]1CC2CCC1[C@@H]2O (stereo partly drawn)	7130	121	13600	65.1	–	–	–	–
O=[N+]([O-])O[C@@H]1CC[C@H](Br)[C@@H]2CC[C@H]1O2	12100	–	–	110	223	22500	–	–
O=[N+]([O-])O[C@H]1CCCCCC[C@@H]1O	23000	–	–	181	–	45200	267	–
O=[N+]([O-])O[C@H]1CCCC[C@@H]1O	–	–	–	560	–	221000	986	–
O=[N+]([O-])O[C@H]1CC=CC[C@@H]1O (racemic)	–	–	–	790	–	274000	1370	–
O=[N+]([O-])O[C@H]1CC/C=C\CC[C@@H]1O (racemic)	21000	–	–	243	–	41800	541	–
O=[N+]([O-])O[C@@H](CO)c1ccccc1 (single isomer, unassigned)	–	–	–	632	–	–	1140	288000
